Experimental data: ChEMBL document CHEMBL2016555, “4-Methoxy-N-[2-(trifluoromethyl)biphenyl-4-ylcarbamoyl]nicotinamide: A Potent and Selective Agonist of S1P1” (ACS Med Chem Lett, 2011)

Experiments:
PXR (NR1I2) = target: T1, PXR (NR1I2) (Homo sapiens, UniProt O75469); test: Induction of human PXR at 10 uM relative to control; conditions: read-out: Activity
T1 sequence (O75469 whole entry): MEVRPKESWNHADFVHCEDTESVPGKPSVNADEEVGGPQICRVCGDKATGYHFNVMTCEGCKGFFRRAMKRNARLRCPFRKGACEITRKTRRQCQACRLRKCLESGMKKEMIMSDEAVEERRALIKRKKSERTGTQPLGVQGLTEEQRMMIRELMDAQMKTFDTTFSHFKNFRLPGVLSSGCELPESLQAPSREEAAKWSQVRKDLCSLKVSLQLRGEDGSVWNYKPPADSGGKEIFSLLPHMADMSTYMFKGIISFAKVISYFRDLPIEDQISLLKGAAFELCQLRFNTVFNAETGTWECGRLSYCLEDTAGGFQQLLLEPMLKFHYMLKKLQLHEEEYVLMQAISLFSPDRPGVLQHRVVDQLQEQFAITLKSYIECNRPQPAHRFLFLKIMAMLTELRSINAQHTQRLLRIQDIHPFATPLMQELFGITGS

[1] = Bioavailability in Sprague-Dawley rat at 3 mg/kg, po and 1 mg/kg, iv; type: ADME, organism-based; conditions: in vivo
[2] = target: T2, Sphingosine 1-phosphate receptor 5 (Homo sapiens, UniProt Q9H228); test: Agonist activity at human S1P5 expressed in CHO-K1 cells coexpressing Gq/i5 assessed as calcium mobilization-induced bioluminescence change measured for 90 secs by fluorimetry; type: functional, cell-based
T2 sequence (Q9H228 whole entry): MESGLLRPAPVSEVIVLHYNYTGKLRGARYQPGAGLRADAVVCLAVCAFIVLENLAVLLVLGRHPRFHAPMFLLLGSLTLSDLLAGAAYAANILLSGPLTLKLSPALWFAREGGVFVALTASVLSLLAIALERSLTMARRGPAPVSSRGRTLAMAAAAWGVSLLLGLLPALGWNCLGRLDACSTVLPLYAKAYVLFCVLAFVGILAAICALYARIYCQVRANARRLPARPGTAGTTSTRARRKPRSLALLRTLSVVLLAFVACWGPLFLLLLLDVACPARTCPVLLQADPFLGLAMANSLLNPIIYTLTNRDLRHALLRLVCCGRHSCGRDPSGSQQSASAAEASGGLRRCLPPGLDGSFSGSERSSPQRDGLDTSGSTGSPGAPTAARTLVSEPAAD
How it was run: (§1)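 CHO-K1 cells expressing the human S1P receptor subtype plus chimeric Gq/i5; Ca2+ mobilization measured; efficacy relative to S1P at 0.20 μM; compounds not reaching >10% of control activity reported as > highest concentration tested.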

Rattus norvegicus [3] = test: Toxicity in Sprague-Dawley rat assessed as mortality at 200 mg/kg, po administered qd for 4 days; type: organism-based; parameters: dose 200 mg/kg, route oral; conditions: in vivo, 96 h
How it was run: (§2)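 Male Sprague-Dawley rats, N = 3/group, dosed orally once daily for 4 days at 50 or 200 mg/kg. Endpoints were mortality, clinical signs, body weight, and clinical chemistry including total bilirubin and cholesterol.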

Cytochrome P450 2D6 = Cytochrome P450 2D6 (Homo sapiens, UniProt P10635); test: Inhibition of human CYP2D6; type: ADME
Chain of Cytochrome P450 2D6 (P10635 whole entry): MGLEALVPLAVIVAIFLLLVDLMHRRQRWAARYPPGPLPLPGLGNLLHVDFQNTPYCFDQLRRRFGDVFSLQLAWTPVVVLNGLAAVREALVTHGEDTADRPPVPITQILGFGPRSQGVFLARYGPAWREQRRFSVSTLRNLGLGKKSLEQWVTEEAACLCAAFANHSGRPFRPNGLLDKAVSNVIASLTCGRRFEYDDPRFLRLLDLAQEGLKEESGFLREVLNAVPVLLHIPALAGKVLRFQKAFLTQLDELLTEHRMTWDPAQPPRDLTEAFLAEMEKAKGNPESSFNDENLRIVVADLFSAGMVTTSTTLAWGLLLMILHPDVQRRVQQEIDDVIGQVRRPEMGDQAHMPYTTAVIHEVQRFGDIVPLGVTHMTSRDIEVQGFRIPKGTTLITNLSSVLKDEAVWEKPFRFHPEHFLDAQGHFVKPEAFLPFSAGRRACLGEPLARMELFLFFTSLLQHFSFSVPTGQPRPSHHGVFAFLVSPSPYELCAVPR

[4] = Intrinsic clearance in rat liver microsomes after 30 mins; type: ADME, Microsome; conditions: read-out: CLH
[5] = Volume of distribution at steady state in Sprague-Dawley rat at 1 mg/kg, iv; type: ADME, organism-based; parameters: dose 1 mg/kg, route intravenous; conditions: in vivo, read-out: Vdss
[6] = AUC (0 to 48 hrs) in Sprague-Dawley rat at 1 mg/kg, iv; type: ADME, organism-based; parameters: time < 48 hr, dose 1 mg/kg, route intravenous; conditions: plasma
[7] = target: Sphingosine 1-phosphate receptor 2 (Homo sapiens, UniProt O95136); test: Agonist activity at human S1P2 expressed in CHO-K1 cells coexpressing Gq/i5 assessed as intracellular calcium release by fluorimetry; type: functional, cell-based; how it was run: as §1
Chain of Sphingosine 1-phosphate receptor 2 (O95136 whole entry): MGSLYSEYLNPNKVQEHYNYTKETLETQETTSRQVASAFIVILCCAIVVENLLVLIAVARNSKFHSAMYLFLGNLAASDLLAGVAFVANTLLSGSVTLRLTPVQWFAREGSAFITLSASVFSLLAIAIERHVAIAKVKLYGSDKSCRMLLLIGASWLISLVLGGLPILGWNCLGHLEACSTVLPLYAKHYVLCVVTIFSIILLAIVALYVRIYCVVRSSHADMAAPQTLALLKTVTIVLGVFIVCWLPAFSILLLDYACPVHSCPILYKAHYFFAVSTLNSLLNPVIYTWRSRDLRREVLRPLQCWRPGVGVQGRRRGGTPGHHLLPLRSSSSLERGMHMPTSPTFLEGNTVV

Rattus norvegicus [8] = test: Toxicity in Sprague-Dawley rat assessed as increase in bilirubin level at 200 mg/kg, po administered qd for 4 days; type: organism-based; parameters: dose 200 mg/kg, route oral; conditions: in vivo, 96 h; how it was run: as §2
[9] = Plasma concentration in Lewis rat at 3 mg/kg, po at 24 hrs; type: ADME, organism-based; parameters: dose 3 mg/kg, route oral
How it was run: (§3)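 Female Lewis rats dosed orally once at 0.30, 1.0 or 3.0 mg/kg (N = 5; 3.0 mg/kg group N = 3) in 20% HPBCD, 1% HPMC, 1% pluronic F68, pH 2.1 with MSA; blood lymphocytes and plasma concentration at 24 h; ANOVA/Dunnett's vs vehicle.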

[10] = target: Voltage-gated inwardly rectifying potassium channel KCNH2 (Homo sapiens, UniProt Q12809); test: Inhibition of human ERG
Chain of Voltage-gated inwardly rectifying potassium channel KCNH2 (Q12809 whole entry): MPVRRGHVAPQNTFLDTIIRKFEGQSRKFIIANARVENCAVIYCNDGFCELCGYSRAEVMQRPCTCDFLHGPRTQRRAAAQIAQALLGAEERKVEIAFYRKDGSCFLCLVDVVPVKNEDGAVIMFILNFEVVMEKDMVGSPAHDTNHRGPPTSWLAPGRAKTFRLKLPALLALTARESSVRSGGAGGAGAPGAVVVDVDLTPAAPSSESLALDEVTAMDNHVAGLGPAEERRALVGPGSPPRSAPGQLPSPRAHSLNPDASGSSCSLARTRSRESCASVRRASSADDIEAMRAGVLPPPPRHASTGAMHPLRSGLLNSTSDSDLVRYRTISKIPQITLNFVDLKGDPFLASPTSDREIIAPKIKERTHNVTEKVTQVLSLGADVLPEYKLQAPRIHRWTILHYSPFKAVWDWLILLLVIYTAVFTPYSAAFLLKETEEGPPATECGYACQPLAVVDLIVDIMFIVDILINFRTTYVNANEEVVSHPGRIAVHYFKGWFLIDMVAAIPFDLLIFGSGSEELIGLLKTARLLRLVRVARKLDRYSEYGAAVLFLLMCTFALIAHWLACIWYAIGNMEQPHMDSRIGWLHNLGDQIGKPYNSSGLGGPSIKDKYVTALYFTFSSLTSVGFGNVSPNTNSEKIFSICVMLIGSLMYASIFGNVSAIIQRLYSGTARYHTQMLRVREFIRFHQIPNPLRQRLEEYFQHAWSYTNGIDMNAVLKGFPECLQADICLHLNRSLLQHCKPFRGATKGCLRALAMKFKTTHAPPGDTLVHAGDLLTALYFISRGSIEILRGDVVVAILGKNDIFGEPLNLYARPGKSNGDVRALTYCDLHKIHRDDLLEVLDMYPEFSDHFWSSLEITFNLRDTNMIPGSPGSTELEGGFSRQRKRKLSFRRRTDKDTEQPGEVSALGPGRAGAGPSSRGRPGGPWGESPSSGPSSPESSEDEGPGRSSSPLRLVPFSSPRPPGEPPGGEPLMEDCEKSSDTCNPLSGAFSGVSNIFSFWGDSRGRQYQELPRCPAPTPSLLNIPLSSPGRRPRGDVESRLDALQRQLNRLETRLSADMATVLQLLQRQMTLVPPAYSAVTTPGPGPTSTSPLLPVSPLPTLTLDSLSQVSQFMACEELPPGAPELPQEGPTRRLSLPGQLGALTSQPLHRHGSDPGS

[11] = Plasma concentration in Lewis rat at 0.3 mg/kg, po at 24 hrs; type: ADME, organism-based; parameters: dose 0.3 mg/kg, route oral; how it was run: as §3
[12] = Plasma protein binding in Sprague-Dawley rat in vitro by ultracentrifugation; conditions: read-out: PPB (converted)
Rattus norvegicus [13] = test: Toxicity in Sprague-Dawley rat assessed as increase in cholesterol level at 200 mg/kg, po administered qd for 4 days; type: organism-based; parameters: dose 200 mg/kg, route oral; conditions: in vivo, 96 h; how it was run: as §2
[14] = Half life in Sprague-Dawley rat at 1 mg/kg, iv; type: ADME, organism-based; parameters: dose 1 mg/kg, route intravenous; conditions: in vivo
Rattus norvegicus [15] = test: Toxicity in Sprague-Dawley rat assessed as adverse clinical signs at 200 mg/kg, po administered qd for 4 days; type: organism-based; parameters: dose 200 mg/kg, route oral; conditions: in vivo, 96 h; how it was run: as §2
Rattus norvegicus [16] = test: Immunosuppressive activity in Lewis rat assessed as change in peripheral lymphocyte count at 1 mg/kg, po after 24 hrs relative to vehicle treated control; type: functional
How it was run: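 Female Lewis rats (N = 5/group) given one oral dose of 1 mg/kg (20% captisol, 1% HPMC, 1% pluronic F68, pH 2.1 with MSA); blood lymphocyte count and total plasma compound measured at 24 h; POC vs vehicle, ANOVA/Dunnett's test.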

[17] = target: T3, Sphingosine 1-phosphate receptor 4 (Homo sapiens, UniProt O95977); test: Agonist activity at human S1P4 expressed in CHO-K1 cells coexpressing Gq/i5 assessed as calcium mobilization-induced bioluminescence change after measured for 90 secs by fluorimetry; type: functional, cell-based
T3 sequence (O95977 whole entry): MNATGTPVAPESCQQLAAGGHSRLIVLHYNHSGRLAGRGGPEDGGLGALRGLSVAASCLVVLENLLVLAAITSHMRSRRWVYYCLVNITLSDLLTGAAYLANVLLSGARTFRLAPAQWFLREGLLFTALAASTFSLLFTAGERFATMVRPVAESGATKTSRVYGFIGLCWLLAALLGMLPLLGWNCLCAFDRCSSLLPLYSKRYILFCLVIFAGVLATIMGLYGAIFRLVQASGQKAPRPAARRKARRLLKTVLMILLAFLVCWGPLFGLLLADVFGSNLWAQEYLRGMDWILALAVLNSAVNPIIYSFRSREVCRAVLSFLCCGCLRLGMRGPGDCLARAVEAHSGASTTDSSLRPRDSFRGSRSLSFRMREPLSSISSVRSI

Rattus norvegicus [18] = test: AUC (0 to 48 hrs) in Sprague-Dawley rat at 100 mg/kg, po; type: ADME, organism-based, Plasma; parameters: time < 48 hr, dose 100 mg/kg, route oral; conditions: in vivo
Rattus norvegicus [19] = test: Toxicity in Sprague-Dawley rat assessed as clinical signs at 50 mg/kg, po administered qd for 4 days; type: organism-based; parameters: dose 50 mg/kg, route oral; conditions: in vivo, 96 h; how it was run: as §2
[20] = Clearance in Sprague-Dawley rat at 1 mg/kg, iv; type: ADME, organism-based; parameters: dose 1 mg/kg, route intravenous; conditions: in vivo
Rattus norvegicus [21] = test: Toxicity in Sprague-Dawley rat assessed as mortality at 50 mg/kg, po administered qd for 4 days; type: organism-based; parameters: dose 50 mg/kg, route oral; conditions: in vivo, 96 h; how it was run: as §2
Rattus norvegicus [22] = test: Toxicity in Sprague-Dawley rat assessed as weight loss at 50 mg/kg, po administered qd for 4 days; type: organism-based; parameters: dose 50 mg/kg, route oral; conditions: in vivo, 96 h; how it was run: as §2
[23] = target: Sphingosine 1-phosphate receptor 3 (Homo sapiens, UniProt Q99500); test: Agonist activity at human S1P3 expressed in CHO-K1 cells coexpressing Gq/i5 assessed as intracellular calcium release by fluorimetry; type: functional, cell-based; how it was run: as §1
Chain of Sphingosine 1-phosphate receptor 3 (Q99500 whole entry): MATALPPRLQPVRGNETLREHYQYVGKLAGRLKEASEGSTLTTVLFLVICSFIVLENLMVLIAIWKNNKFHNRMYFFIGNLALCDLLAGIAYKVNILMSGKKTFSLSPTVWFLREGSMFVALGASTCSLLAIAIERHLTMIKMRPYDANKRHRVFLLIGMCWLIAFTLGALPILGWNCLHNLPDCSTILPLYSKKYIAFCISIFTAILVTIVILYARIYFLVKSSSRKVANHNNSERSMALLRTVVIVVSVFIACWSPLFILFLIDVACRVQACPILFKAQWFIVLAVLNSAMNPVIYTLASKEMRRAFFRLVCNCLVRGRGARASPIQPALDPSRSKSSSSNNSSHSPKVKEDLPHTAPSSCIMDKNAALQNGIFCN

[24] = target: T2, Sphingosine 1-phosphate receptor 5; test: Agonist activity at human S1P5 expressed in CHO-K1 cells coexpressing Gq/i5 assessed as calcium mobilization-induced bioluminescence change measured for 90 secs by fluorimetry relative to S1P; type: functional, cell-based; how it was run: as §1
[25] = AUC (0 to 48 hrs) in Sprague-Dawley rat at 3 mg/kg, po; type: ADME, organism-based; parameters: time < 48 hr, dose 3 mg/kg, route oral; conditions: plasma
Rattus norvegicus [26] = test: Immunosuppressive activity in po dosed Lewis rat assessed as change in peripheral lymphocyte count after 24 hrs relative to vehicle treated control; type: functional, organism-based; how it was run: as §3
[27] = target: Sphingosine 1-phosphate receptor 1 (Homo sapiens, UniProt P21453); test: Agonist activity at human S1P1 expressed in U2OS cells coexpressing eGFP assessed as receptor internalization after 1 hr by microscopic analysis relative to 1-(4-(6-benzylbenzofuran-2-yl)-3-fluorobenzyl)azetidine-3-carboxylic acid; type: functional, cell-based
Chain of Sphingosine 1-phosphate receptor 1 (P21453 whole entry, the tested form may be a part): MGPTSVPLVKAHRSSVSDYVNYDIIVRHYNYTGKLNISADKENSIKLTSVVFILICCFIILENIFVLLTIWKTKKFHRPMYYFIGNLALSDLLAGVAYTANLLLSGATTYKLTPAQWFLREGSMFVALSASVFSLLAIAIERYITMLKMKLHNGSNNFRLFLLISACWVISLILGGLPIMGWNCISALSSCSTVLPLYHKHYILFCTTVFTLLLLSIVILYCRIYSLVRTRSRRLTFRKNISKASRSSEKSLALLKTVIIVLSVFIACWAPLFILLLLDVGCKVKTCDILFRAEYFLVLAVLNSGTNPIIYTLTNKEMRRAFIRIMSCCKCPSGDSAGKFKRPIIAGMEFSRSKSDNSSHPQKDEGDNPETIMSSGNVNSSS
How it was run: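 Human S1P1–eGFP fusion protein expressed in U2OS cells; agonism read as receptor internalization; EC50 derived, efficacy expressed relative to 1-(4-(6-benzylbenzofuran-2-yl)-3-fluorobenzyl)azetidine-3-carboxylic acid at 1.0 μM.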

Rattus norvegicus [28] = test: Toxicity in Sprague-Dawley rat assessed as weight loss at 200 mg/kg, po administered qd for 4 days; type: organism-based; parameters: dose 200 mg/kg, route oral; conditions: in vivo, 96 h; how it was run: as §2
Rattus norvegicus [29] = test: Immunosuppressive activity in po dosed Lewis rat assessed as change in peripheral lymphocyte count at 3 mg/kg, po after 24 hrs relative to vehicle treated control; type: functional; how it was run: as §3
Rattus norvegicus [30] = test: Toxicity in Sprague-Dawley rat assessed as increase in bilirubin level at 50 mg/kg, po administered qd for 4 days; type: organism-based; parameters: dose 50 mg/kg, route oral; conditions: in vivo, 96 h; how it was run: as §2

COc1ccncc1C(=O)NC(=O)Nc1ccc(-c2ccccc2)c(C(F)(F)F)c1
activity at 10 µM (PXR (NR1I2)): 3.7% | bioavailability [1]: 140% | EC50 [2]: 4.3 µM | Activity (Rattus norvegicus [3]): Non-toxic | IC50 (Cytochrome P450 2D6): > 30 µM | microsomal CLint [4]: < 14 µL/min/mg | Vd [5]: 6.3 L/kg | AUC(0-t) at 48 h [6]: 3400 ng·h/mL | EC50 [7]: > 25 µM | Activity (Rattus norvegicus [8]): Toxic | concentration at 24 h [9]: 160 ng/mL | IC50 [10]: > 10 µM | concentration at 24 h [11]: 17 ng/mL | fraction unbound [12]: 0.05 | Activity (Rattus norvegicus [13]): Toxic | half-life [14]: 19 h | Activity (Rattus norvegicus [15]): Non-toxic | Activity (Rattus norvegicus [16]): -67% | EC50 [17]: > 50 µM | AUC (Rattus norvegicus [18]): 350000 ng·h/mL | Activity (Rattus norvegicus [19]): Non-toxic | clearance [20]: 4.17 mL/min/kg | Activity (Rattus norvegicus [21]): Non-toxic | Activity (Rattus norvegicus [22]): Non-toxic | EC50 [23]: > 25 µM | Efficacy [24]: 58% | AUC(0-t) at 48 h [25]: 13000 ng·h/mL | Activity (Rattus norvegicus [26]): Dose-dependent effect | Efficacy [27]: 96% | Activity (Rattus norvegicus [28]): Non-toxic | Activity (Rattus norvegicus [29]): 81% | Activity (Rattus norvegicus [30]): Toxic
